Experimental data: ChEMBL document CHEMBL4373708 (J Med Chem, 2019)
Activity calls are given as the source filed them. No cut-off for these calls is given here.

Columns and labels:
[1] = target: T1, Pendrin (Mus musculus) (UniProt Q9R155); test: Inhibition of mouse slc26a4 expressed in FRT cells co-expressing EYFP-H148Q/I152L/F46L assessed as reduction in protein-mediated chloride/iodide exchange at 10 uM preincubated for 10 mins followed by NaI-substituted PBS addition and measured by YFP-based fluorescence assay; assay type: cell-based
T1 sequence (whole entry): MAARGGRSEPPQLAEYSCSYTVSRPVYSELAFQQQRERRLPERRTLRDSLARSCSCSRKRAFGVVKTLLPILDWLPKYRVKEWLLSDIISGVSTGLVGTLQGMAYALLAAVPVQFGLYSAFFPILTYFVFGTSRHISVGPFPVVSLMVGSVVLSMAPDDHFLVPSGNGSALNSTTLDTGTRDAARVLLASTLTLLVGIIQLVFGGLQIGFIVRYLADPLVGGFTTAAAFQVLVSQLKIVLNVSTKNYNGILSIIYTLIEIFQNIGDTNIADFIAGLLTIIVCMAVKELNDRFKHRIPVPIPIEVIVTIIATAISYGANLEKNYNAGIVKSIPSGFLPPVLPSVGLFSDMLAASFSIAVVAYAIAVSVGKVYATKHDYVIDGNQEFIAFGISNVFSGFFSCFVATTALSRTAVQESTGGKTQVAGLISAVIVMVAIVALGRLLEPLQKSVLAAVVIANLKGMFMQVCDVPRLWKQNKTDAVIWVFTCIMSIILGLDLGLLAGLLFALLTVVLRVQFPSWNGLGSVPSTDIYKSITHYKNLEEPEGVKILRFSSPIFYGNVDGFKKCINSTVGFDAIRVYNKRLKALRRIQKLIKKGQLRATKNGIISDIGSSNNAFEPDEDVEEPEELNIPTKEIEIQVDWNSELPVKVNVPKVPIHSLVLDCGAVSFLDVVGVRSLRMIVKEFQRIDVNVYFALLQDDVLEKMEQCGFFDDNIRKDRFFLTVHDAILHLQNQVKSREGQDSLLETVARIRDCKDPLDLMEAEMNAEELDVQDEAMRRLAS
In short: (§1)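 FRT cells expressing the given slc26 transporter plus EYFP-H148Q/I152L/F46L were preincubated 10 min with 0 or 10 µM compound in PBS. Iodide-substituted PBS was then added (140 mM NaCl replaced by NaI). The rate of YFP fluorescence quenching gave chloride/iodide exchange.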

[2] = target: T2, Chloride anion exchanger (Mus musculus, UniProt Q9WVC8)
T2 sequence (Q9WVC8 whole entry): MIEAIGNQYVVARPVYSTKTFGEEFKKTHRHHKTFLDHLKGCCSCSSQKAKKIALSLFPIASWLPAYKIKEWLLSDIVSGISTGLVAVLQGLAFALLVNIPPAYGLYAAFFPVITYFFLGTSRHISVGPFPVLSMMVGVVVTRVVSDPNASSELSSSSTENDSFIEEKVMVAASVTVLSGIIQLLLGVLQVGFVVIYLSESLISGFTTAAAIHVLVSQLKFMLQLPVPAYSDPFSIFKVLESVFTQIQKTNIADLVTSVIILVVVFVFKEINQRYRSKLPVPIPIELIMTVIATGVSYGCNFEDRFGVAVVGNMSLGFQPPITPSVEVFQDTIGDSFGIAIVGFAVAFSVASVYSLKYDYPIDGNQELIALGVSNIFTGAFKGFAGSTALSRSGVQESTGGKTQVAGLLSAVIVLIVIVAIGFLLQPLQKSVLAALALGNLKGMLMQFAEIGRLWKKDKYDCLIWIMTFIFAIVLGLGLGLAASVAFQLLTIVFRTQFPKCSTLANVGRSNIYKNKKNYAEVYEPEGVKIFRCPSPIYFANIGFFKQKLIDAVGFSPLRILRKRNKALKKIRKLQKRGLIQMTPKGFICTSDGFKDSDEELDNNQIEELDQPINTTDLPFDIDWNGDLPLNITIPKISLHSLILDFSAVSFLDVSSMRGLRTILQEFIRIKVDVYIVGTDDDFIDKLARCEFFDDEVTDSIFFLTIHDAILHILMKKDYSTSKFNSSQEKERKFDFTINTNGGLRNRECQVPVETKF

[3] = target: T3, Solute carrier family 26 member 9 (Homo sapiens) (UniProt Q7LBE3); test: Inhibition of human slc26a9 expressed in FRT cells co-expressing EYFP-H148Q/I152L/F46L assessed as reduction in protein-mediated chloride/iodide exchange at 10 uM preincubated for 10 mins followed by NaI-substituted PBS addition and measured by YFP-based fluorescence assay; assay type: cell-based; in short: as §1
T3 sequence (whole entry): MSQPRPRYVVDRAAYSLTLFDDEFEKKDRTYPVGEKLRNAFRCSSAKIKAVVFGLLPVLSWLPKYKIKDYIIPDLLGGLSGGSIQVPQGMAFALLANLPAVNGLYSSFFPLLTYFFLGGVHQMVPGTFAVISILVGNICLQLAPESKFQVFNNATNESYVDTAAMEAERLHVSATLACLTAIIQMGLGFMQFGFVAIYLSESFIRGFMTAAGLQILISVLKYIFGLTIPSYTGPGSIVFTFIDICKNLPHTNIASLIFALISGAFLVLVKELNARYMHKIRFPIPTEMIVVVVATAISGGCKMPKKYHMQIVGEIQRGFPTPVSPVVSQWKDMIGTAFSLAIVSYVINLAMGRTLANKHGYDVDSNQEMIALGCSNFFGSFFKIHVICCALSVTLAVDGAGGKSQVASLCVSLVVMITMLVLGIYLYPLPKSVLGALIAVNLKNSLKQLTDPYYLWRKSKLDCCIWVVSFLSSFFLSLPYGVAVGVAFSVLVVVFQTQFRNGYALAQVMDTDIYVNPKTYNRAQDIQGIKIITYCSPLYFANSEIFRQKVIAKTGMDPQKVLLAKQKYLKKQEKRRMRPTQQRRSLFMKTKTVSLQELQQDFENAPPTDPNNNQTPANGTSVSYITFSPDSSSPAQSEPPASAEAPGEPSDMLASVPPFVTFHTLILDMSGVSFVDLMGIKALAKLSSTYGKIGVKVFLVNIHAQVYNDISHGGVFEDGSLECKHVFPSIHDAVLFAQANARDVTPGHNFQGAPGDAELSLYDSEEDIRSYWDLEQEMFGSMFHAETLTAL

inhibition [1] | IC50 [2] [µM] | inhibition [3] | SMILES
inactive | 0.023 | inactive | Cc1c(CC(=O)O)c(=O)oc2c(C)c(OCc3cccc(C(F)(F)F)c3)ccc12
inactive | 0.035 | inactive | Cc1c(CC(=O)O)c(=O)oc2c(C)c(OCc3cccc(I)c3)ccc12
